Data taken from ChEMBL document CHEMBL4513216, “Probing the Open Global Health Chemical Diversity Library for Multistage-Active Starting Points for Next-Generation Antimalarials” (ACS Infect Dis, 2020).

Test: Toxicity liver stage against HepG2, at 10uM
Type: cell-based
Set-up: test concentration 10 uM, cell line HepG2-A16-CD81EGFP
Settings: human, HepG2-A16-CD81EGFP cells; read-out: INHIBITION
How it was run: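 Uninfected HepG2-A16-CD81EGFP cells, 3 × 10^3 per well, 1536-well, plated on prespotted compound at 10 μM final, parasite-free screening media added to match infected plates; puromycin 10 μM positive, DMSO 0.5% negative; run in parallel with 48 h PbLuc assay at 37 °C, 5% CO2; viability by CellTiter-Glo luminescence, normalized to controls.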

Compound | cytotoxicity at 10 µM [%]
CC(C)(C)C(=O)N[C@H]1C[C@@H](Cc2cc(CN3CCOCC3)on2)C1(C)C | -7.15
Cc1nc(N2CCCC2)ncc1C(=O)Nc1ccc(Br)cc1 | -1.85
Cc1cccc(C2CCCCCN2Cc2cn(C)nc2C)c1 (configuration not stated) | -1.17
CC(=O)c1cn(CCC(=O)NCCCC(=O)O)c2ccccc12 | -1.63
CSc1c(CC(=O)O)n(C)c2ccccc12 | 3.79
COc1nn(C)cc1C(=O)NCC(=O)NCc1ccccn1 | -3.56
Cc1ccccc1CN1CCC2(CCCN2C(=O)C(C)C)CC1 | 11.7
COc1ccc(S(=O)(=O)N2CCn3cnc(COCC4CC4)c3C2)cc1 | -0.262
CC(C)(C)C(=O)N1C[C@@H]2COC[C@]2(c2nnc(C3CC3)o2)C1 | -2.47
CCN1CC2(CC1=O)CN(Cc1cccs1)CCN(C(=O)C(C)C)C2 (configuration not stated) | -13.9
COc1cc(C(=O)NCCCO)cc2occc12 | 5.47
Cn1cc(CN2CCc3nc4ccccc4c(=O)n3CC2)cn1 | -1.57
Cc1noc(C)c1-c1nc(C2CCCN(C(=O)CCN)C2)ccc1CO (configuration not stated) | -2.53
OC1CCCOC12CCN(CCCOc1ccccc1F)CC2 (configuration not stated) | 3.4
CC(=O)N1CCCC1c1nccnc1NCc1cccnc1 (configuration not stated) | -6.72
O=C(NCc1ccco1)c1cc[n+]([O-])cc1 | 3.33
Cc1ccc2[nH]c(C3CCN(CC(N)=O)CC3)nc2c1 | 3.23
COc1cccc(-c2cc(C3CCCNC3)ccn2)c1 (configuration not stated) | 0.207
Cc1ccncc1NS(=O)(=O)c1ccc(Cl)s1 | 0.405
Cc1cccc(C(=O)N2CCCC2)c1NCC(=O)NC1(C#N)CCCC1 | -11.5
COCCOc1cccc(CNCc2ccc(-n3cncn3)nc2)c1 | -11.8

Compound | cytotoxicity at 10 µM [%]
Cc1ccc(N2N=C(C(=O)N(C)Cc3ccco3)NCC2=O)cc1 | 6.27
CC(=O)N1CC(C)CN(C(=O)c2cccnc2C)c2ccccc21 (configuration not stated) | 6.45
NC(=O)CC1CCCN(C(=O)NCC2(c3cccs3)CCCC2)C1 (configuration not stated) | 1.9
Cc1nc(-c2nnc[nH]2)sc1C(=O)N1CCCC1CC(C)(C)C (configuration not stated) | 12.1
N#Cc1ccc(CSCCN2CCOCC2)cc1 | 4.2
Cc1cnc(NC(=O)N2CCCCCC2)s1 | -2.81
COc1ccccc1C1(CNc2nnc(C)c(C)c2C#N)CCOCC1 | 6.77
COC(=O)[C@H](C)NC(=O)COc1nn(C)c2nc(C)cc(C)c12 | -2.53
Cc1noc(CN(Cc2cccc(C#N)c2)Cc2ccco2)n1 | 0.554
COc1ccc2c(c1)CCCN(C(C)C(=O)NC(C)C)C2 (configuration not stated) | 9.56
O=C(CCc1ccc(Br)cc1)NCc1nnc[nH]1 | 0.163
Cc1ccc(-c2nnc(CN3CC(n4cc(C)cn4)C3)o2)cc1 | 2.48
NC(=O)CN(Cc1ccc(Br)cc1)C(=O)c1ccncc1 | 4.16
Cc1nc(C)c(CC(=O)N2CCN(CC(C)C)CC2)c(=O)[nH]1 | -12.3
O=C(NCc1cc(Br)cs1)Nc1cn[nH]c1 | 5.85
CC(C)(NS(C)(=O)=O)c1nc(-c2ccc(F)cc2Cl)no1 | 4.98
CC(C)C(C)N1Cc2cccc(NCC(=O)N(C)C)c2C1 (configuration not stated) | 8
COC(=O)c1cccc(S(=O)(=O)NC(=O)c2cccc(OC)c2OC)c1 | 12.2
COc1ncc(NCc2csc(-c3ccco3)n2)cc1C(N)=O | -17.9
O=C(COCc1ccccc1Cl)N1CCN(c2cnccn2)CC1 | 7.57
CCC(CC)c1cc(C(=O)N2CCCC(n3cncn3)C2)on1 (configuration not stated) | -13.1

Compound | cytotoxicity at 10 µM [%]
CS(=O)(=O)c1ccccc1C(=O)NCC1Cc2ccccc2O1 (configuration not stated) | -9.6
O=c1cc(Cn2ccnc2)nc2n1CCCN(S(=O)(=O)C1CC1)C2 | 7.95
Cc1cnc(C(=O)N2C[C@H]3CN(Cc4cccc(F)c4)C(=O)[C@H]3C2)cn1 | -85.7
O=C(C1CCS(=O)(=O)CC1)N1CCC(c2ccc(F)cc2)C1 (configuration not stated) | -60.1
O=c1[nH]c(COc2ccc(Cl)cc2)nc2c1CCNC2 | 6.6
CC(C)n1ccnc1Cn1ccc2ncccc2c1=O | -4.65
Cc1[nH]nc(CCC(=O)N2CCc3c(nc[nH]c3=O)C2)c1C | 3.63
CN(C)CCN(C)C(=O)c1cn(CC2CCCCC2)nn1 | -3.61
O=C(O)[C@@H]1CN(Cc2c[nH]c(CC3CCCC3)n2)C[C@H]1c1ccncc1 | 1.08
O=C1CC2(CCN(C(=O)Cc3cc4c(cc3Cl)OCCO4)C2)C(=O)N1 (configuration not stated) | 12.7
CCCc1nc(C(=O)N2CCCn3nc(CCC(=O)O)cc3C2)cs1 | -9.84
O=C(CCc1cccnc1)N(Cc1ccsc1)CC1CCCO1 (configuration not stated) | -11.5
CN(CCO)C[C@@H]1CN(C(=O)c2c(F)cccc2Cl)C[C@@H]1CO | -9
Cc1cc(NCc2cc3n(n2)CCCN(S(C)(=O)=O)C3)ncn1 | -14.3
Cn1ccc(C(=O)N2CCC(Cc3cccc4cccnc34)C2)n1 (configuration not stated) | 2.16
CN(C)c1ncccc1CNC(=O)NCc1ccc(Cl)s1 | 9.21
Cc1n[nH]c(C)c1C1COCCN1C(=O)c1cc(F)ccc1F (configuration not stated) | -9.24
Cc1cc(C2CCCN(CCS(=O)(=O)c3ccccc3)C2)n[nH]1 (configuration not stated) | -16.7
CC(C)c1n[nH]c(C(=O)NC(C)c2ccncc2)c1Br (configuration not stated) | -5.85
CS(=O)(=O)c1ccc(C(=O)N2CCCC(n3ccnc3)C2)cc1 (configuration not stated) | -19.4
CC(C)(O)CN1CCN(C(=O)c2cccc(CC#N)c2)CC1 | -13.4

Compound | cytotoxicity at 10 µM [%]
c1csc(-c2noc(CCCN3CCCC3Cn3cncn3)n2)c1 (configuration not stated) | -24.2
CN(C)c1ncccc1CNS(=O)(=O)c1cc(F)cc(F)c1 | -14
Cc1nn(Cc2ccccc2)c(C)c1CNC1CCc2ncnn2C1 (configuration not stated) | -1.04
CCN1CC(C(=O)NCc2cccnc2-n2cccn2)CC1=O (configuration not stated) | 0.796
Cc1nnc(C2Cc3ccccc3CN2Cc2nc(C(C)C)no2)o1 (configuration not stated) | -22
Cn1cnnc1C1CCCN(C(=O)c2cc(Cl)c(Cl)n2C)C1 (configuration not stated) | -4.9
CC(c1nc(C2CC2)no1)N1CCN(Cc2cccc(F)c2F)CC1 (configuration not stated) | -4.93
CN(C)c1ncc2c(O)nc(C3CCNCC3)cc2n1 | 13.3
CC(C)N1CCC2(CCCNC2)C1=O (configuration not stated) | 0.906
Cc1cc(N2CCN(Cc3cn(C)nc3C)CC2)cc(C2CCCN2)n1 (configuration not stated) | 0.525
COCC1CN(Cc2ccc(F)cc2)Cc2nnn(CC3CC3)c21 (configuration not stated) | 3.4
O=C(c1ccsc1)N1CCOC2(CCN(Cc3cccnc3)CC2)C1 | -3.12
CN(C)CCN1C[C@@H]2CN(S(=O)(=O)c3cccs3)C[C@@H]2C1=O | 0.0221
Cc1noc(C)c1CN1C[C@@H]2C[C@@H](C)O[C@@H]2C1 | 4.06
O=C(NC1CCCC1)[C@H]1CC[C@@H]2[C@@H](CCN2c2ncc(F)cn2)O1 | 0.441
O=S(=O)(C1CC1)N1CCO[C@H]2[C@H](OCCN3CCCC3)CC[C@@H]21 | -5.63
CN(C)C1COC2(CCN(C(=O)c3cccc(Cl)c3)CC2)C1 (configuration not stated) | -7.81
Cc1cccc(CN2CCc3ncnc(N4CCOCC4)c3CC2)n1 | -4.95
CSc1ncc(C(=O)N2C[C@@H]3CC[C@H]2CN(Cc2ccccc2)C3)cn1 | -7.49
